{
  "source": "paper PMC8915191",
  "about": "(Clinical cancer research : an official journal of the …, 2019)",
  "key": {"[1]": {"test_system": "peripheral blood mononuclear cells", "assay": "Autophagic vesicles in serial PBMC by quantitative electron microscopy", "type": "in vivo, human", "details": "after one week of everolimus alone; 11 patients", "summary_of_the_method": "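Cancer patients took everolimus 10 mg alone for one week, then HCQ 400 or 600 mg twice daily was added. Serial PBMC were collected before treatment, after one cycle and after two cycles (one week of everolimus alone; one month combined) in a limited number of patients (3 at 400 mg, 8 at 600 mg). PBMC were fixed for quantitative EM of autophagic vesicles.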"}, "[2]": {"test_system": "advanced clear cell renal carcinoma (ccRCC)", "details": "cited from earlier work"}, "[3]": {"assay": "HCQ population pharmacokinetics, whole blood concentrations by HPLC-MS/MS", "type": "in vivo, human", "summary_of_the_method": "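HCQ 400 or 600 mg twice daily was given with everolimus, with a draw at each visit plus intensive sampling in a few patients (pre-dose, 15 min, 30 min, 1, 2, 3, 4, 6 h). Heparinized whole blood was stored at −70 °C and spiked with d4-HCQ internal standard. It was acetonitrile/methanol-precipitated and run on LC-MS/MS (positive ESI, MRM 337.275→248.152) in duplicate. The curve was 1–7500 ng/mL (LLOQ 1.0 ng/mL). A 2-compartment first-order-absorption model was fitted.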"}, "[4]": {"test_system": "patients with advanced RCC", "details": "human, in vivo, po, 5 weeks"}, "[5]": {"details": "no reference given; cited from earlier work"}, "mTOR": {"test_system": "mTOR", "details": "cited from earlier work"}, "[6]": {"details": "2-compartment population PK model, 27 patients, oral HCQ"}, "[7]": {"details": "1000 bootstrap runs, population PK model"}},
  "note": "Values joined by “and” are separate entries in the source; they are usually repeats but may differ in a detail not shown here. Equal values may be shown once.",
  "data": [
    {"molecule": "CO[C@H]1C[C@@H]2CC[C@@H](C)[C@@](O)(O2)C(=O)C(=O)N2CCCC[C@H]2C(=O)O[C@H]([C@H](C)C[C@@H]2CC[C@@H](OCCO)[C@H](OC)C2)CC(=O)[C@H](C)/C=C(\\C)[C@@H](O)[C@@H](OC)C(=O)[C@H](C)C[C@H](C)/C=C/C=C/C=C/1C", "note": "[everolimus, Everolimus]", "values": [
      {"measurement": "Drug-induced change in autophagic vesicles in PBMC", "setting": "[1]", "value": "no significant drug-induced changes"},
      {"measurement": "Hazard ratio for PFS, everolimus versus placebo", "setting": "[2]; 95% CI 0.22–0.40, p<0·0001", "value": 0.30},
      {"measurement": "Median PFS, everolimus alone, CHECKMATE 025", "setting": "[2]", "value": 4.6, "unit": "months"},
      {"measurement": "Median PFS, everolimus alone, METEOR", "setting": "[2]", "value": 3.8, "unit": "months"},
      {"measurement": "Response rate, everolimus single agent", "setting": "[2]", "value": 1, "unit": "%"},
      {"measurement": "Median PFS, everolimus alone, RECORD-1", "setting": "[2]; everolimus 10 mg daily after TKI progression", "value": "4.01 months and 4 months"}
    ]},
    {"molecule": "CCN(CCO)CCCC(C)Nc1ccnc2cc(Cl)ccc12", "note": "(stereo not drawn) [HCQ, Hydroxychloroquine]", "values": [
      {"measurement": "Cl/F, apparent oral clearance, Model estimate", "setting": "[3]; [6]", "value": 7.98, "unit": "L/h"},
      {"measurement": "Q, intercompartmental clearance, Model estimate", "setting": "[3]; [6]", "value": 14.98, "unit": "L/h"},
      {"measurement": "V2/F, apparent peripheral volume of distribution, Model estimate", "setting": "[3]; [6]", "value": 3604.83, "unit": "L"},
      {"measurement": "Ka, absorption rate constant, Model estimate", "setting": "[3]; 2-compartment population PK model, 163 blood samples from 27 patients, oral HCQ", "value": 0.93, "unit": "h"},
      {"measurement": "Cl/F, apparent oral clearance, Bootstrap Estimate", "setting": "[3]; [7]", "value": 8.00, "unit": "L/h"},
      {"measurement": "Ka, absorption rate constant, Bootstrap Estimate", "setting": "[3]; [7]", "value": 1.00, "unit": "h"},
      {"measurement": "Q, intercompartmental clearance, Bootstrap Estimate", "setting": "[3]; [7]", "value": 15.02, "unit": "L/h"},
      {"measurement": "V2/F, apparent peripheral volume of distribution, Bootstrap Estimate", "setting": "[3]; [7]", "value": 3598.91, "unit": "L"},
      {"measurement": "Vd/F", "setting": "[3]; human, whole blood, po", "value": 600, "unit": "L"},
      {"measurement": "Recommended phase II dose (RP2D) of HCQ", "setting": "[4]", "value": 600, "unit": "mg"},
      {"measurement": "Plasma protein binding", "setting": "[5]", "value": "not extensively bound to plasma proteins"}
    ]},
    {"molecule": "CO[C@H]1C[C@@H]2CC[C@@H](C)[C@@](O)(O2)C(=O)C(=O)N2CCCC[C@H]2C(=O)O[C@H]([C@H](C)C[C@@H]2CC[C@@H](OC(=O)C(C)(CO)CO)[C@H](OC)C2)CC(=O)[C@H](C)/C=C(\\C)[C@@H](O)[C@@H](OC)C(=O)[C@H](C)C[C@H](C)/C=C/C=C/C=C/1C", "note": "[temsirolimus]", "values": [
      {"measurement": "mTOR inhibition in PBMC", "setting": "mTOR", "value": "sustained mTOR inhibition"}
    ]}
  ]
}
